CaV13 FRET inh = Disruptors of the CACNA1D IQ motif to Ca2+-dependent inactivation inhibitor domain association, primary screening, Förster resonance energy transfer in intact living …; 0.098% of 340,000 active; inhibition, % at 12.3 µM; HEK cells, CFP/YFP FRET ICDI-IQ, plate reader, 10 min; percent FRET-ratio fall versus neutral wells;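 active = mean replicate inhibition of at least 30% and at least 1% of replicates passing that level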;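 also: 0% = median of the neutral control wells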
CAL PDZ FP-1 = human CAL PDZ-peptide interaction inhibition. Q9HD26. purified CAL PDZ, TMR-peptide fluorescence polarization, 1 h. inhibition, % at 20 µM. 0.02% of 330,000 active. AID 504414;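 active = highest replicate inhibition of at least 40%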;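 also: plate controls were DMSO neutral control wells for no effect and unlabeled competitor peptide control wells for full effect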
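Material: tagged CAL PDZ protein CerCALP, purified; buffer or medium: sodium phosphate/NaCl buffer pH 7.4 with TCEP, IgG, Thesit; also added: fluorescent TMR peptide probe; schedule: 1 h incubation at room temperature before polarization reading; technique: fluorescence polarization from S- and P-plane intensities, G-factor corrected; control set: unlabelled peptide and DMSO controls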
CAL PDZ FP-2 = blocks peptide binding to the human CAL PDZ domain; inhibition, % at 24.9 µM; purified CAL PDZ, TMR-peptide fluorescence polarization, 1 h; Q9HD26; 0.92% of 300,000 active;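 active = mean inhibition of at least 30% with at least half of replicates also reaching 30%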;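 also: 0% = DMSO neutral control and 100% = excess unlabeled competitor peptide PRC23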
C-LANA FP = inhibitors of KSHV LANA C-terminal domain DNA binding; MBP-C-LANA/FAM-LBS DNA binding, fluorescence polarization; 0.078% of 340,000 active; inhibition, % at 9 µM;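 active = highest replicate inhibition at or above 60% at 9 µM, even if other replicates fall short; inactive = all replicates below 60% inhibition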;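 also: 0% = neutral control wells and 100% = 4 µM acridine orange control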
LANA-H2B inh = blocks KSHV LANA binding to histone H2A/H2B | 0.6% of 320,000 active | AID 2629 | Q9QR71 | inhibition, % (concentration not given with the values) | cell-free LANA-H2A/H2B peptide, fluorescence polarization; in the data active = inhibition mostly above about 10%, no sharp cut-off; inactive = mostly below about 6.7%
Keap1-Nrf2 PPI = disrupts human Keap1 binding to Nrf2 peptide; Keap1 Kelch-Nrf2 peptide fluorescence polarization, 1536-well; 0.15% of 340,000 active; inhibition, % at 9.4 µM; in the data active = inhibition above about 12%;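 also: human Keap1 Kelch domain with fluorescein labeled Nrf2 9mer peptide probe; 0% = neutral control wells and 100% = peptide positive control; higher means more block of Keap1 binding to Nrf2 peptide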
Target sequence (Q14145 whole entry, looked up, the tested form may be a part): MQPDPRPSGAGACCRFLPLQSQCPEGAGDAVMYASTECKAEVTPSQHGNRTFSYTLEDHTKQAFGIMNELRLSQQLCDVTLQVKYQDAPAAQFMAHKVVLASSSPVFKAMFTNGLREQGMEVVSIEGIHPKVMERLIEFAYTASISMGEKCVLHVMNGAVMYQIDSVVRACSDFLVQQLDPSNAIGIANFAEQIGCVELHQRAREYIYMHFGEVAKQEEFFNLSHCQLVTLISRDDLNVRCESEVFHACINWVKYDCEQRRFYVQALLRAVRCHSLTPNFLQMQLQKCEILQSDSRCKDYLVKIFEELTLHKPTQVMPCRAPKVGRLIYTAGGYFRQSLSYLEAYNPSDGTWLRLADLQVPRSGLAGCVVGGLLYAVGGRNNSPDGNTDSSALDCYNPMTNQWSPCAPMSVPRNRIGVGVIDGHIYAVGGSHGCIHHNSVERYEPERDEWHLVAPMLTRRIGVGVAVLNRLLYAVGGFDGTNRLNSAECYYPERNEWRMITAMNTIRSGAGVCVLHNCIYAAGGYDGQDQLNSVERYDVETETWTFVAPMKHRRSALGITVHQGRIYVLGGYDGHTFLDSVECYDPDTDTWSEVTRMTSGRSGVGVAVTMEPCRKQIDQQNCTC
* hit, by the source's call; . = no result given; + = active, no number. The list is not random: actives were taken first. Their share in the collection is about 1.5%.

SMILES | CaV13 FRET inh | CAL PDZ FP-1 | CAL PDZ FP-2 | C-LANA FP | LANA-H2B inh | Keap1-Nrf2 PPI
COc1ccccc1N1CCN(C(=O)c2cc3cc(C)ccc3[nH]2)CC1 | -6.2 | . | -5.8 | -0.9 | 14.9* | 4.1
C=C(C)C(=O)Nc1cccc(C2=NOC3(C2)C[C@@H](C(N)=O)N(C(=O)C(=C)C)C3)c1 (some centres undefined) | 4.4 | -6.2 | -10.2 | 25.2 | 0.9 | -2.5
COC(=O)C1=C(C)N(Cc2ccccc2C(F)(F)F)C(=NCc2ccc(C(F)(F)F)cc2)NC1c1ccccc1 (centres undefined) | -2.8 | . | . | . | . | .
CN(C)C1(CNC(=S)Nc2ccccc2C(F)(F)F)CCCCC1 | -6.9 | 0.2 | 60.8* | -0.5 | 2.2 | -4.3
O=C(COc1ccc(Br)cc1CO)Nc1ccc(S(=O)(=O)N2CCCCC2)cc1 | -6.1 | -0.3 | . | 2.9 | + | 4.1
COC(=O)c1cc2c(c3c4ccccc4n(S(=O)(=O)c4ccc(OC)cc4)c13)C(=O)N(Cc1ccco1)C2 | -4.1 | . | . | . | . | .
CSc1ccccc1NC(=O)CN1CCN(c2ccccn2)CC1 | -19.3 | . | -8.6 | -4.3 | 0.3 | -0.6
CC(C)Oc1ccc(CNC(=O)CCC(=O)N2CC(C)Sc3ccccc32)cc1 (centres undefined) | -2.5 | -0.2 | 9.6 | 0.9 | 27.4* | -1.9
O=C(CSc1nnc(CNC(=O)c2c(F)cccc2Cl)o1)NC1CCCC1 | -3.1 | -1.2 | 74.0* | 1.9 | 2.1 | -4.7
CCCc1ccc(-c2cc(NC(=O)Cc3c[nH]c4ccccc34)ccc2Nc2cccnc2)cc1 | -11.6 | . | . | . | . | .
CC(C)(C)CC(=O)NC(=S)Nc1ccccc1[N+](=O)[O-] | -0.1 | 0.1 | 101.1* | -1.4 | 3.3 | -2.7
O=[N+]([O-])c1ccc(C(=S)N2CCCC2)cc1 | 7.7 | -0.1 | -1.0 | -0.1 | + | 0.7
CC(C)(C)N(Cc1ccccc1)C(=O)c1ccc(Br)o1 | -0.8 | -2.6 | -1.5 | 1.4 | 9.6* | -1.2
CC(=O)Nc1ccc(C(=O)CN2C(=O)NC3(CCOc4ccccc43)C2=O)c(F)c1 (centres undefined) | -2.5 | -1.0 | 39.6* | -0.5 | -2.9 | -2.2
CCN(CC)S(=O)(=O)c1ccc(NC(=S)NC(=O)CC(C)C)cc1 | -18.7 | -2.1 | 111.9* | 1.1 | 2.4 | -2.6
COc1ccc(N(C(=O)c2snc(C(N)=O)c2N)C(C(=O)NC2CCCCC2)c2ccc(F)cc2)c(OC)c1 (centres undefined) | -2.6 | -0.8 | -7.1 | -0.1 | 18.1* | 2.3
Cc1cc(N2CCN(CC(C)(C)O)C[C@H]2C)ccc1N1CCN(Cc2ccccc2)[C@@H](C)C1 | -6.4 | . | . | . | . | .
COc1cc(C(=O)Nc2ccc(NC(=O)C(C)C)nc2)cc(OC)c1OC | . | -0.6 | -4.0 | -0.8 | 15.4* | 2.4
C[n+]1cccc(C(=O)[O-])c1 | -5.5 | -1.0 | 1.7 | -0.8 | -0.6 | 1.0
CN(N=Cc1ccccc1O)C(=O)c1ccccc1N | -12.8 | . | . | . | . | .
CCC(=O)N1C(C(=O)NCc2ccc(OC)cc2)CSC1c1ccc(OC)cc1 (centres undefined) | 45.2* | -0.2 | . | -0.4 | -4.2 | 1.1
C[C@H](NC(N)=O)C(=O)Nc1ccc(OCc2ccccc2)cc1 | -4.8 | -1.3 | . | -1.3 | 12.3* | 0.6
CC(C)OC(=O)CC(=O)c1sc2nc3c(cc2c1N)CN(C)CC3 | . | . | . | . | 74.3* | .
OC(COc1cccc2ccccc12)CN1CCN(c2ccccc2)CC1 (centres undefined) | -4.7 | -2.1 | -3.9 | 4.5 | -3.5 | 0.8
COc1ccccc1-[n+]1c(C)cc(/C=C2\Sc3ccccc3N2C)cc1C | 19.0 | 4.1 | 52.7* | -15.7 | -50.6 | -10.0
SMILES | CaV13 FRET inh | CAL PDZ FP-1 | CAL PDZ FP-2 | C-LANA FP | LANA-H2B inh | Keap1-Nrf2 PPI
COc1ccccc1CCn1cnc(-c2ccc(Br)cc2)c1CC(C)C | -9.6 | . | . | . | . | .
CN1/C(=C\C=O)C(C)(C)c2ccccc21 | 1.6 | -0.4 | -1.3 | -0.3 | 0.4 | -1.7
CN1C(=O)/C(=C/c2ccc(OC(=O)c3ccco3)cc2)SC1=S | -3.2 | -0.1 | + | -0.9 | 4.0 | -3.9
Cc1ccccc1N1CC(O)(c2cccs2)[N+]2=C1CCCC2 (centres undefined) | -1.9 | 6.2 | 86.5* | -2.7 | -4.9 | -2.5
CCOC(=O)N1CCN(C(=O)/C=C/c2ccc(C(C)(C)C)cc2)CC1 | -2.5 | 0.0 | -2.4 | -2.0 | 37.5* | -1.3
C=CC[C@@H](CC(=O)NCCO)C(=O)N[C@@H](COC(=O)[C@@H](CC=C)Cc1ccc(F)cc1)Cc1c[nH]c2ccccc12 | -9.2 | -0.7 | -1.5 | 1.8 | -0.1 | -6.6
C[C@@H]1CN([C@H](C)CO)C(=O)c2cc(NC(=O)Nc3ccc(C(F)(F)F)cc3)ccc2O[C@H]1CN(C)S(=O)(=O)c1ccc(Cl)cc1 | -2.7 | -1.4 | 1.2 | -3.6 | + | -6.5
CC1CCN(C(=O)CSc2nnc(CNC(=O)c3ccc(S(=O)(=O)N(C)C)cc3)o2)CC1 | -6.0 | 0.5 | 55.5* | 0.1 | -3.0 | -5.3
C=CCn1c(CSCc2ccc(Cl)cc2Cl)nnc1SCC(=O)Nc1ccc(C(=O)O)cc1 | -4.7 | -0.9 | -11.8 | -5.5 | -2.8 | 1.9
C#CCN(C[C@H]1[C@H](OC(=O)Nc2c(C)noc2C)[C@H](OC(=O)Nc2c(C)noc2C)C[C@@H](C(=O)OC)[C@H]1C(=O)OC)S(=O)(=O)c1ccc(C)cc1 | -5.9 | . | . | . | . | .
Cc1cc(OCC(=O)NCc2ccccn2)c2c(C)cc(=O)oc2c1 | -2.7 | -0.2 | 47.1* | 0.6 | 1.9 | 1.2
O=C(CNC(=O)N1CC(=O)Nc2ccccc21)NCCCc1ccccc1 | -4.6 | . | . | . | . | .
COCCn1c(C)cc(C2=NNC(=Nc3ccccc3)SC2)c1C | . | -1.1 | + | 0.6 | 1.5 | 1.5
COc1ccc(-c2ncn(CCc3ccccc3OC)c2CC(C)C)cc1 | -9.9 | . | . | . | . | .
Cn1cc(/C=N\NC(=O)c2cccs2)c2ccccc21 | -5.6 | -1.4 | -4.4 | -0.5 | 16.7* | 1.5
Cc1[nH]c2ccccc2c1C(=O)c1c(N)[nH]c(C(=O)c2ccc(Br)cc2)c1-c1ccc(Br)cc1 | -16.0 | . | . | . | . | .
COc1ccc(S(=O)(=O)N2CCC(C(=O)NCCC(=O)NCc3ccncc3)CC2)cc1 | -6.9 | -0.4 | 0.7 | -0.3 | -1.8 | -0.5
O=C(C1CC(=O)N(c2ccc(F)cc2)C1)N1CCN(c2ccc(F)cc2)CC1 (centres undefined) | . | -1.9 | -4.1 | 0.0 | 5.1 | -0.5
O=c1[nH][nH]c2c(N=Cc3ccccc3O)ccc(F)c12 | . | 1.2 | -6.8 | 86.8* | . | -1.6
COc1ccc(/C=N/NC(=O)c2cnccn2)c(OC)c1OC | 18.6 | -1.3 | -3.9 | -1.0 | -0.1 | -0.1
C=CCN=C1NC(CCc2ccccc2)C(C(=O)OC)=C(C)N1C (centres undefined) | -5.5 | . | . | . | . | .
